From ChEMBL document CHEMBL5661979, “Pharmacological inhibition of BMK1 suppresses tumor growth through promyelocytic leukemia protein” (Cancer Cell, 2010) come the findings set out here.

In one data set the target is Wee1-like protein kinase (Homo sapiens, UniProt P30291). Put plainly: Inhibition of Wee1 in human HeLa cells lysate pre incubated for 15 mins followed by ATP acyl phosphate probe addition and measured after 10 mins by LC-MS/MS analysis. The class given is subcellular.
In data set [1] the target is Proto-oncogene tyrosine-protein kinase ROS (Homo sapiens) (UniProt P08922). As to the kind of experiment: Inhibition of ROS1 (unknown origin) assessed as remaining activity at 10 uM by ATP-competition binding assay relative to control.
Data set [2] deals with Macrophage-stimulating protein receptor (Homo sapiens, UniProt Q04912). Put plainly: Inhibition of RON in human HeLa cells lysate at 50 uM pre incubated for 15 mins followed by ADP acyl phosphate probe addition and measured after 10 mins by LC-MS/MS analysis relative to control. The note with it: time 25.0 min. Format: subcellular.
Data set [3] concerns the target Mitogen-activated protein kinase kinase kinase 1 (Homo sapiens, UniProt Q13233). Put plainly: Inhibition of MAP3K1 in human HeLa cells lysate at 50 uM pre incubated for 15 mins followed by ADP acyl phosphate probe addition and measured after 10 mins by LC-MS/MS analysis relative to control. Format: subcellular. Particulars: time 25.0 min.
The target of data set [4] is T1, STE20-related kinase adapter protein beta (Homo sapiens) (UniProt Q9C0K7).
T1 sequence (whole entry): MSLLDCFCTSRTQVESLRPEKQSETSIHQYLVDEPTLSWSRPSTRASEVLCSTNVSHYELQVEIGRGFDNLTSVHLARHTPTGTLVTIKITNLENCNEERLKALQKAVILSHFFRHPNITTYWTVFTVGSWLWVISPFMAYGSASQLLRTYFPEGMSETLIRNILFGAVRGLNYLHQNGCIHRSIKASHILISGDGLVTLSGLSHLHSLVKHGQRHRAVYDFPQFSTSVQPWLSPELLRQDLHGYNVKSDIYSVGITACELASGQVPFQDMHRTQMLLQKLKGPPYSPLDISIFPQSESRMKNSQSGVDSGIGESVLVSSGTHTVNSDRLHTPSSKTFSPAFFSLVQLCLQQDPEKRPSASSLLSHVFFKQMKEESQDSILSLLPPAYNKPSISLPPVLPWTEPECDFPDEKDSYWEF
Put plainly: Inhibition of ALS2CR2 in human HeLa cells lysate at 50 uM pre incubated for 15 mins followed by ADP acyl phosphate probe addition and measured after 10 mins by LC-MS/MS analysis relative to control. Format: subcellular. The note with it: time 25.0 min. The procedure, abridged: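 HeLa cell lysates (5 mg/mL total protein) were preincubated with inhibitor at 0, 0.8, 2, 10 or 50 μM for 15 min. ATP or ADP acylphosphate probe was then added (5 μM final) for 10 min, and reactions were stopped with urea. Up to four fragment ions per kinase probe-peptide were quantified by targeted MS. % inhibition was taken relative to untreated lysate. Run in duplicate.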

Data set [5] deals with T2, Dual specificity mitogen-activated protein kinase kinase 3 (Homo sapiens) (UniProt P46734).
T2 sequence (whole entry): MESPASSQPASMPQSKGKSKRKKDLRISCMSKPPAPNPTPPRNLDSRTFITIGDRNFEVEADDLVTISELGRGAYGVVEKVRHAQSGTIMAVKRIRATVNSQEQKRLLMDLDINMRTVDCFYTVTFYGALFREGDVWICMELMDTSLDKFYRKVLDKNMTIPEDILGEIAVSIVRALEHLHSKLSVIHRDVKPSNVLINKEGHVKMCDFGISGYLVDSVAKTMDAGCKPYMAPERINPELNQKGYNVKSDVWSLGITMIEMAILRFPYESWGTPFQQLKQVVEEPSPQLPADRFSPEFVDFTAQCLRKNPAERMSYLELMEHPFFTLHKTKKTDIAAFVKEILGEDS
Put plainly: Inhibition of MAP2K3 in human HeLa cells lysate at 10 uM pre incubated for 15 mins followed by ADP acyl phosphate probe addition and measured after 10 mins by LC-MS/MS analysis relative to control. The class given is subcellular. Particulars: time 25.0 min.

Data set [6] concerns the target Ribosomal protein S6 kinase alpha-5 (Homo sapiens, UniProt O75582). As to the kind of experiment: Inhibition of MSK1 domain 1 in human HeLa cells lysate at 2 uM pre incubated for 15 mins followed by ADP acyl phosphate probe addition and measured after 10 mins by LC-MS/MS analysis relative to control. Format: subcellular. Particulars: time 25.0 min.
Data set [7] addresses T3, Serine/threonine-protein kinase Chk1 (Homo sapiens) (UniProt O14757).
T3 sequence (whole entry): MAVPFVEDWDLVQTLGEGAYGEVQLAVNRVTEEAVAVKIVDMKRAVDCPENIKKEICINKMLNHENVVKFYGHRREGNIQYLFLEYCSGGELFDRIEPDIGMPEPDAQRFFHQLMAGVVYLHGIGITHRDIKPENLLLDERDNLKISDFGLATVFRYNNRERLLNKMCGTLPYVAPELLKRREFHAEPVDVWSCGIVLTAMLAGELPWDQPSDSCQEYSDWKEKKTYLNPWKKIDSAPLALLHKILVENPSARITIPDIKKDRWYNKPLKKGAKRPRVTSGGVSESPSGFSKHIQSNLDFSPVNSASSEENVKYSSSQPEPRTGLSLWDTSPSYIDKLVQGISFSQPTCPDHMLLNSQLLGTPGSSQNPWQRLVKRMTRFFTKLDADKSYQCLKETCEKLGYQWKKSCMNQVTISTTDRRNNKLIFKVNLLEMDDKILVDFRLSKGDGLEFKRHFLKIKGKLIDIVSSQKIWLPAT
As to the kind of experiment: Inhibition of CHK1 in human HeLa cells lysate at 50 uM pre incubated for 15 mins followed by ATP acyl phosphate probe addition and measured after 10 mins by LC-MS/MS analysis relative to control. The class given is subcellular. The note with it: time 25.0 min.

The target of data set [8] is T4, Scaffold protein ILK (Homo sapiens) (UniProt Q13418).
T4 sequence (whole entry): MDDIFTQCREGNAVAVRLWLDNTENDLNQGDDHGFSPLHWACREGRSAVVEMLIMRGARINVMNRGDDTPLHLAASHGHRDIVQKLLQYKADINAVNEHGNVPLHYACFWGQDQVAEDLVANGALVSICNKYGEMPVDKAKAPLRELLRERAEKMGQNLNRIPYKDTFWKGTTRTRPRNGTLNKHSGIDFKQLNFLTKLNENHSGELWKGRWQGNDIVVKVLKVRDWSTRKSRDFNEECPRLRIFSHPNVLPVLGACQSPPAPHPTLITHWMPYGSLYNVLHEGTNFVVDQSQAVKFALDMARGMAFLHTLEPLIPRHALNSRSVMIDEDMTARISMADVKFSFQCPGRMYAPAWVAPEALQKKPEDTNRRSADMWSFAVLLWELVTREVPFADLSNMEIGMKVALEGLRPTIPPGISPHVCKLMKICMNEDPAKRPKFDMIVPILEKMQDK
As to the kind of experiment: Inhibition of ILK in human HeLa cells lysate at 50 uM pre incubated for 15 mins followed by ATP acyl phosphate probe addition and measured after 10 mins by LC-MS/MS analysis relative to control. The note with it: time 25.0 min. The class given is subcellular.

Data set [9] is described as follows: Cmax in Sprague-Dawley rat at 1 mg/kg, iv measured up to 8 hrs by LC-MS/MS analysis. Format: ADME, organism-based. The note with it: in vivo.

Structures are written as SMILES. pIC50: −log10 of the molar value.

Mitogen-activated protein kinase kinase kinase 1, sequence (Q13233 whole entry): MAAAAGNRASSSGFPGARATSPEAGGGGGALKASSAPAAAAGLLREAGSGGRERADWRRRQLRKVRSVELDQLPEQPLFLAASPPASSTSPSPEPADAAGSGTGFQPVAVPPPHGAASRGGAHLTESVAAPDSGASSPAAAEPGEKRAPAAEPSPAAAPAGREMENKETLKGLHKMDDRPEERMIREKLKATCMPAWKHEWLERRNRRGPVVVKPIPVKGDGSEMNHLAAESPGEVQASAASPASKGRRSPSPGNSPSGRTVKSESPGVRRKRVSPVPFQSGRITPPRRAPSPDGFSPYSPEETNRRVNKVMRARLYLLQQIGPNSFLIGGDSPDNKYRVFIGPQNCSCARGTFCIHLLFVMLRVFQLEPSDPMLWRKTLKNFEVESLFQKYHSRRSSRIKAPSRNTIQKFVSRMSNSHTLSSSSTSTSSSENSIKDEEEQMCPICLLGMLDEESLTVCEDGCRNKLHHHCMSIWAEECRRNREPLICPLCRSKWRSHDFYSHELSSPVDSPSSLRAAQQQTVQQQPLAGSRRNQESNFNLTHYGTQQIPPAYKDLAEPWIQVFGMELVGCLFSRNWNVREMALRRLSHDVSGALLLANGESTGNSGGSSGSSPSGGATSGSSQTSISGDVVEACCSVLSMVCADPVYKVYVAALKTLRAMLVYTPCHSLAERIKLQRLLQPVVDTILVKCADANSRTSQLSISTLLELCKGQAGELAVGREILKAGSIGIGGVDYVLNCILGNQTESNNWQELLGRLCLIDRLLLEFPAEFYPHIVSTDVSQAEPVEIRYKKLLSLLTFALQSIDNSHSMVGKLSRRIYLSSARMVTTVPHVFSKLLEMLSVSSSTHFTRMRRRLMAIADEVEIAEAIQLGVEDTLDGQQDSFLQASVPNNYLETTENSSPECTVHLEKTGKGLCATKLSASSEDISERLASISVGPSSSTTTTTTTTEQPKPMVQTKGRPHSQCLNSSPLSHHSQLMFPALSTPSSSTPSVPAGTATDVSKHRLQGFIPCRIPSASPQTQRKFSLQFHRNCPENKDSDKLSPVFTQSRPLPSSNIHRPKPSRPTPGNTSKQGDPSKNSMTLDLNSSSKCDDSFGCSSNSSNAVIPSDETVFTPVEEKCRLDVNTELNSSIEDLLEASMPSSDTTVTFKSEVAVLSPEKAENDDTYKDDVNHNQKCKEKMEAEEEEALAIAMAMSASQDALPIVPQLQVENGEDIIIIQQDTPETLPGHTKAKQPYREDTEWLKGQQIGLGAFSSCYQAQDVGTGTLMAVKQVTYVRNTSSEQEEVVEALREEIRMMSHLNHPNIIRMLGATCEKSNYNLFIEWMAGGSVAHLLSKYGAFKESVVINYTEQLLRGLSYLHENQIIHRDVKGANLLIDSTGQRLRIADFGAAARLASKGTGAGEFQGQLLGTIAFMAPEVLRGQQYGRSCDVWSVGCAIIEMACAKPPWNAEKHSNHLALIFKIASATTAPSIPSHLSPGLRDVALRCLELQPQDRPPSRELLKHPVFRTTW
Wee1-like protein kinase, sequence (P30291 whole entry): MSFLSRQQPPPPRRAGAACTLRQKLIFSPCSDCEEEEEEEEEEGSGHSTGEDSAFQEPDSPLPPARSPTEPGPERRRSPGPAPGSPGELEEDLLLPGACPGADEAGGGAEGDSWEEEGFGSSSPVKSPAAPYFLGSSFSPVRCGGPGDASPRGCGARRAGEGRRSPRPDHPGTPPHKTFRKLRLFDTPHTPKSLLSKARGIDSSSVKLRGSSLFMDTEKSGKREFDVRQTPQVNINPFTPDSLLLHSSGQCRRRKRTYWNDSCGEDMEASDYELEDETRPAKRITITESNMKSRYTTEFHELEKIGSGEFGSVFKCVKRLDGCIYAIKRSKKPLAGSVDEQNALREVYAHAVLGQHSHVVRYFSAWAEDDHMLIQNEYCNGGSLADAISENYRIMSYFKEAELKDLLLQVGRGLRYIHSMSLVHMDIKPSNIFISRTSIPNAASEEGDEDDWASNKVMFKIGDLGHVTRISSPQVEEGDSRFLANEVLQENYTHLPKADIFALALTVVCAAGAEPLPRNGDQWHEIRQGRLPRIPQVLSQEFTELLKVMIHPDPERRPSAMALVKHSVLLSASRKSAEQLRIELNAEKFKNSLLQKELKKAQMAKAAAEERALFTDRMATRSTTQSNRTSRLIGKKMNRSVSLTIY
Macrophage-stimulating protein receptor, sequence (Q04912 25-304 limits assumed): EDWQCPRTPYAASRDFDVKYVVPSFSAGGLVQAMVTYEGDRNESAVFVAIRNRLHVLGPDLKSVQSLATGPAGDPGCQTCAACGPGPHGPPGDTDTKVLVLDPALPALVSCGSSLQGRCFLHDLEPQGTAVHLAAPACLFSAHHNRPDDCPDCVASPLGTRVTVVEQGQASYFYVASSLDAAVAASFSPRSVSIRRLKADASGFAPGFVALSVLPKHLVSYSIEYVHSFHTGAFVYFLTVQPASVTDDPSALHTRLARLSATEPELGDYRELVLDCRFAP
Macrophage-stimulating protein receptor, sequence (Q04912 310-1400 limits assumed): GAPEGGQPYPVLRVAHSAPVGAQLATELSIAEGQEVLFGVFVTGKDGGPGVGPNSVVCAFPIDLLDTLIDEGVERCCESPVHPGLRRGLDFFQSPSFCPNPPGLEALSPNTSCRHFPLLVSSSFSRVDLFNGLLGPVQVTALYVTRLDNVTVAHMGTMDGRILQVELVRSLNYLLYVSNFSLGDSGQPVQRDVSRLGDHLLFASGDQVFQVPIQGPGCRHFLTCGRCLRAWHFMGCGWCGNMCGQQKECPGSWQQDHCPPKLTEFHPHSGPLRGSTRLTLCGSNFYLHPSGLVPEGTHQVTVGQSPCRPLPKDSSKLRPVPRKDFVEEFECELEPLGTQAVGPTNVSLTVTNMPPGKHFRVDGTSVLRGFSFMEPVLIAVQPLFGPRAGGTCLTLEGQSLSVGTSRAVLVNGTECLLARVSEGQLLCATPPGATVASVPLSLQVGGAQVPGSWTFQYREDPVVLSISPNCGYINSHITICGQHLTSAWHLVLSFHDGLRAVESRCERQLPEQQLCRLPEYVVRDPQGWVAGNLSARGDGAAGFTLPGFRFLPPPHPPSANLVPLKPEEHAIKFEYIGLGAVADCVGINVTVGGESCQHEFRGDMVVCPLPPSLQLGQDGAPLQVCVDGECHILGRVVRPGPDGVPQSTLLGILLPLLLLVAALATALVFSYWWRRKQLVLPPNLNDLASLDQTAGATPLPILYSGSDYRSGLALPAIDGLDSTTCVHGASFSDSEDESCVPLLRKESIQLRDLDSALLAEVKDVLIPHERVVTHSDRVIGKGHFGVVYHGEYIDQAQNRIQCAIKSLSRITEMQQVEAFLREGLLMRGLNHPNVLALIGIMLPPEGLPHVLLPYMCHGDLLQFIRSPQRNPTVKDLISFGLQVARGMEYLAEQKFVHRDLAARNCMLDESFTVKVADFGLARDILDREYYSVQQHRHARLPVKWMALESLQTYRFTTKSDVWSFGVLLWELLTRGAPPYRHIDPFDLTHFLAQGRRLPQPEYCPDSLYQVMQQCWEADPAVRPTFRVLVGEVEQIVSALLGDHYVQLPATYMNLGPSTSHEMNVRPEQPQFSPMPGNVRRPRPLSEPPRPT
Ribosomal protein S6 kinase alpha-5, sequence (O75582 whole entry, looked up, the tested form may be a part): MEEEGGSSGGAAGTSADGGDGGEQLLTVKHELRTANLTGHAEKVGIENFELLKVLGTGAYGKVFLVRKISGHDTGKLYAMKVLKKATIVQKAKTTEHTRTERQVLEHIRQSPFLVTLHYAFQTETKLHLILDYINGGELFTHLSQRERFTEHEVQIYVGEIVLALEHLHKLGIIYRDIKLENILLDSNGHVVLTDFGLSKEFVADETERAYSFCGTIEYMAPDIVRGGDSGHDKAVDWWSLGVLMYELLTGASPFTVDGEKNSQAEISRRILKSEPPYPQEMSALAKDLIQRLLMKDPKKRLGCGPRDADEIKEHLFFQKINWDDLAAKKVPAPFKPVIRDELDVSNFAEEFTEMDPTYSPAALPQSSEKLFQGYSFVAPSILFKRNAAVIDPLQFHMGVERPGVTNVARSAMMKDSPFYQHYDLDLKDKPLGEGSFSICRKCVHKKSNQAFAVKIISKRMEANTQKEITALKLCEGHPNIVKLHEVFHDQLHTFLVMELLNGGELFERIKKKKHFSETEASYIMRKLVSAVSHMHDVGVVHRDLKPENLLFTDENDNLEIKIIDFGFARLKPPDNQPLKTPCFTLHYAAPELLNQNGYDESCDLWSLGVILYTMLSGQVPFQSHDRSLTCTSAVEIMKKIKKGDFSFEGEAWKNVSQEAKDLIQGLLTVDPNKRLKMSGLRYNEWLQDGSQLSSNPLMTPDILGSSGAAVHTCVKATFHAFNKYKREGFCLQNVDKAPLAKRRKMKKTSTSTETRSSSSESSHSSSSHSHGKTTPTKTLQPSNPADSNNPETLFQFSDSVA

By pIC50 is commonly meant the IC50 on a negative log10 scale, so that one unit is a factor of ten. Lower therefore signals a high IC50. In general, inhibition refers to the change of the read-out against control, counted positive when it falls. Usually Cmax stands for the peak of the concentration-time curve. As for `CCOc1cc(N2CCC(O)CC2)ccc1Nc1ncc2c(n1)N(C)c1ccccc1C(=O)N2C`, the pIC50 at Wee1-like protein kinase is less than 4.30. Also, the Activity in data set [1] worked out at 15%. The inhibition in data set [2] was 24%; in data set [3], 14.1%; in data set [4], 12.7%; in [5], -9.7%; in data set [6], 21.5%; in data set [7], -0.4%. In addition, the inhibition in data set [8] is -6.7%. This compound also had a Cmax in data set [9] of 927 nM.
